Measurements as given in ChEMBL document CHEMBL1143913, “Pyrimidinone-peptoid hybrid molecules with distinct effects on molecular chaperone function and cell proliferation” (Bioorg Med Chem, 2008).

Tests used:
[1] = test system: SK-BR-3; assay: Antiproliferative activity against human SK-BR3 cells after 96 hrs by MTS assay; assay type: functional; settings: SK-BR-3, 96 h
How it was run: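 Cells were kept in exponential growth in DMEM with 10% FBS, 1% penicillin and 1% glutamine, seeded at 4,000 per well and grown 48 h, with a time-zero plate counted. They were then exposed for 72 h to DMSO (1 v/v) or a concentration range in quadruplicate. Cell number was read by MTS/N-methylphenazine methylsulfate absorbance at 490 minus 630 nm. GI50 is relative to DMSO over the 72 h or 96 h period, and values above 50 µM are given as >50.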

[2] = test system: Saccharomyces cerevisiae; assay: Inhibition of SV40 T antigen-stimulated Hsp70 ATPase in yeast assessed as ATP hydrolysis relative to control
How it was run: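 Yeast Ssa1p was pre-bound to ATP and run as a single-turnover assay with purified SV40 TAg (0.4 µM). Compound (300 µM) or DMSO was added at 60 s, and that time was set to zero. Runs were averaged over multiple experiments, kinetics were fitted, and the value is the fold change in TAg-stimulated ATP hydrolysis versus DMSO.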

[3] = test system: Saccharomyces cerevisiae; assay: Inhibition of yeast Hsp70 ATPase assessed as ATP hydrolysis relative to control
How it was run: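 Purified yeast Hsp70 (Ssa1p) was pre-bound to ATP and run as a single-turnover assay, so that only the hydrolysis step is measured. Compound (300 µM) or DMSO was added at 0 s, and that time was set to zero. Results from multiple experiments were averaged, kinetics were fitted, and the value is the fold change in hydrolysis versus DMSO.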

Row | SMILES | GI50 [1] | Fold change [2] | Fold change [3]
1 | CCCCCCN(C(=O)CCCCCN1C(=O)NC(c2ccc(C(C)(C)C)cc2)C(C(=O)OCc2ccccc2)=C1C)C(C(=O)NCCCC)c1ccc(OCC(=O)OC)c(C(=O)OC)c1 (configuration not stated) | 29 µM | -5.2 | 1.2
2 | CCCCCCN(C(=O)CCCCCN1C(=O)NC(c2ccc(C3CCCCC3)cc2)C(C(=O)OCc2ccccc2)=C1C)C(C(=O)NCCCC)c1ccc(OCC(=O)OC)c(C(=O)OC)c1 (configuration not stated) | 42 µM | -1.6 | 2.2
3 | CC1=C(C(=O)OCc2ccccc2)C(c2ccc(C(C)(C)C)cc2)NC(=O)N1CCCCCC(=O)O (configuration not stated) | > 50 µM | -3.5 | 1
4 | CC1=C(C(=O)OCc2ccccc2)C(c2ccc(C3CCCCC3)cc2)NC(=O)N1CCCCCC(=O)O (configuration not stated) | > 50 µM | -2.4 | 1.1
5 | CCCCCCN(C(=O)CCCCCN1C(=O)NC(c2ccc(-c3ccccc3)cc2)C(C(=O)OCc2ccccc2)=C1C)C(C(=O)NCCCC)c1ccc(OCC(=O)O)c(C(=O)O)c1 (configuration not stated) | > 50 µM | -2.2 | 1.1
6 | CCCCCCN(C(=O)CCCCCN1C(=O)NC(c2ccc(-c3ccccc3)cc2)C(C(=O)OCc2ccccc2)=C1C)C(C(=O)NCCCC)c1ccccn1 (configuration not stated) | > 50 µM | 5.5 | 4.2
7 | CC1=C(C(=O)OCc2ccccc2)C(c2ccc(-c3ccccc3)cc2)NC(=O)N1CCCCCC(=O)O (configuration not stated) | > 50 µM | -3.5 | 1.1
8 | CC1=C(C(=O)OCc2ccccc2)C(c2ccc3ccccc3c2)NC(=O)N1CCCCCC(=O)O (configuration not stated) | > 50 µM | -1.4 | -1.1
9 | CCCCNC(=O)C(c1ccc(OCC(=O)OC)c(C(=O)OC)c1)N(CCc1ccccc1)C(=O)CCCCCN1C(=O)NC(c2ccc(-c3ccccc3)cc2)C(C(=O)OCc2ccccc2)=C1C (configuration not stated) | 32 µM | 1.3 | 12.3
10 | CC1=C(C(=O)OCc2ccccc2)C(c2ccccc2)NC(=O)N1CCCCCC(=O)O (configuration not stated) | > 50 µM | -1.1 | 1.5
11 | CCCCCCN(C(=O)CCCCCN1C(=O)NC(c2ccc(-c3ccccc3)cc2)C(C(=O)OCc2ccccc2)=C1C)C(C(=O)NCCCC)c1ccc(-c2ccccc2)cc1 (configuration not stated) | > 50 µM | 6 | 9.9

Now those with a lower GI50 [1], led by results:

Row | GI50 [1] | Fold change [2] | Fold change [3] | SMILES
12 | 10 µM | -1.1 | 1 | CCCCCCN(C(=O)CCCCCN1C(=O)NC(c2ccc3ccccc3c2)C(C(=O)OCc2ccccc2)=C1C)C(C(=O)NCCCC)c1ccc(OCC(=O)OC)c(C(=O)OC)c1 (configuration not stated)
13 | 7.1 µM | -1.1 | 1 | CCCCNC(=O)C(c1ccc(OCC(=O)OC)c(C(=O)OC)c1)N(Cc1ccccn1)C(=O)CCCCCN1C(=O)NC(c2ccc(-c3ccccc3)cc2)C(C(=O)OCc2ccccc2)=C1C (configuration not stated)
14 | 14 µM | -1.9 | 1.5 | CCCCNC(=O)C(c1ccc(OCC(=O)OC)c(C(=O)OC)c1)N(Cc1ccccc1)C(=O)CCCCCN1C(=O)NC(c2ccc(-c3ccccc3)cc2)C(C(=O)OCc2ccccc2)=C1C (configuration not stated)
15 | 17 µM | -4 | -1.1 | CCCCCCN(C(=O)CCCCCN1C(=O)NC(c2ccccc2-c2ccccc2)C(C(=O)OCc2ccccc2)=C1C)C(C(=O)NCCCC)c1ccc(OCC(=O)OC)c(C(=O)OC)c1 (configuration not stated)
16 | 7.5 µM | -1.1 | -1.1 | CCCCNC(=O)C(c1ccc(OCC(=O)OC)c(C(=O)OC)c1)N(CCc1ccccn1)C(=O)CCCCCN1C(=O)NC(c2ccc(-c3ccccc3)cc2)C(C(=O)OCc2ccccc2)=C1C (configuration not stated)
17 | 16 µM | -5.1 | 1.3 | CCCCCCN(C(=O)CCCCCN1C(=O)NC(c2ccc(Cl)cc2)C(C(=O)OCc2ccccc2)=C1C)C(C(=O)NCCCC)c1ccc(OCC(=O)OC)c(C(=O)OC)c1 (configuration not stated)
18 | 6.1 µM | – | – | CC(=O)O[C@H]1C(=O)[C@@]2(C)[C@H]([C@H](OC(=O)c3ccccc3)[C@]3(O)C[C@H](OC(=O)[C@H](O)[C@@H](NC(=O)c4ccccc4)c4ccccc4)C(C)=C1C3(C)C)[C@]1(OC(C)=O)CO[C@@H]1C[C@@H]2O [PACLITAXEL]
